Bioassay records as filed in PubChem.
HSV augment = HSV replication enhancement | HSV replication augmentation in cells, fold increase | maximum fold increase | 220,000 compounds, 0.005% hits | AID 1956; in the data active = maximum fold increase above about 1.5; tested in PC3 cells
STAT1 inh = inhibitors of IFN-gamma induced STAT1 signaling | NIH 3T3 STAT1-luciferase reporter, luminescence | inhibition, % at 5.5 µM | 200,000 compounds, 0.35% hits;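 active = inhibition above a set limit, the mean inhibition across all tested compounds plus 3 SD, cut at about 34% in these data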;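 note: 0% = IFN-gamma with DMSO and 100% = IFN-gamma with 300 µM nifuroxazide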
STAT1 activator = increases IFN-gamma driven STAT1 reporter signal | NIH 3T3 STAT1-luciferase reporter, luminescence; 100% = IFN-gamma alone, no compound | activation (% of control), % at 5.5 µM | 200,000 compounds, 2.6% hits;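 active = activation above the screen-wide mean activation plus 3 SD, cut at about 130% in these data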;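 note: raw ratio to IFN-gamma control signal so 100% means no change and 0% no light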
STAT3 act = activators of IL-6 induced STAT3 signaling; AID 871; activation (% of control), % at 5.6 µM; 190,000 compounds, 0.91% hits; U3A cells, IL-6 STAT3-luciferase reporter, luminescence; 100% = signal with IL-6 EC80 alone;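 active = activation above the screen-wide mean of compound activation plus 3 SD, cut at about 130% in these data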;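 note: 0% = background luminescence of wells with medium and substrate only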
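system = STAT3-luciferase reporter U3A cells | reagent = IL-6 stimulus at 33 ng/mL final | timing = 1 h compound pre-exposure, 6 h IL-6 stimulation, 37 °C | measured by = luminescence | evaluation = % activation versus median of IL-6-stimulated wells | control set = IL-6-only wells as 100% reference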
STAT3 blocker = inhibitors of IL-6 induced STAT3 signaling; AID 862; 190,000 compounds, 0.89% hits; inhibition, % at 5.5 µM; U3A cells, IL-6 STAT3-luciferase reporter, luminescence; host cell line lacks STAT1;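 active = inhibition above the mean inhibition across all screened compounds plus 3 SD, cut at about 44% in these data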;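 note: 0% = DMSO only wells and 100% = 100 µM nifuroxazide control wells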
KCC2 mod = modulates chloride dependent transport by human KCC2. Q9H2X9. KCC2 cells, thallium flux FluoZin-2 fluorescence. B-score of Tl+ flux slope (higher = more flux/activation; lower = inhibition) at 10 µM. 190,000 compounds, 2.2% hits. AID 1456;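 active = thallium flux slope and its plate-corrected score both differing from the plate sample mean at a set confidence after two filtering rounds, in either direction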;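 note: slope of fluorescence scaled to starting intensity during 10 to 20 s after thallium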
Target sequence (Q9H2X9 whole entry, looked up): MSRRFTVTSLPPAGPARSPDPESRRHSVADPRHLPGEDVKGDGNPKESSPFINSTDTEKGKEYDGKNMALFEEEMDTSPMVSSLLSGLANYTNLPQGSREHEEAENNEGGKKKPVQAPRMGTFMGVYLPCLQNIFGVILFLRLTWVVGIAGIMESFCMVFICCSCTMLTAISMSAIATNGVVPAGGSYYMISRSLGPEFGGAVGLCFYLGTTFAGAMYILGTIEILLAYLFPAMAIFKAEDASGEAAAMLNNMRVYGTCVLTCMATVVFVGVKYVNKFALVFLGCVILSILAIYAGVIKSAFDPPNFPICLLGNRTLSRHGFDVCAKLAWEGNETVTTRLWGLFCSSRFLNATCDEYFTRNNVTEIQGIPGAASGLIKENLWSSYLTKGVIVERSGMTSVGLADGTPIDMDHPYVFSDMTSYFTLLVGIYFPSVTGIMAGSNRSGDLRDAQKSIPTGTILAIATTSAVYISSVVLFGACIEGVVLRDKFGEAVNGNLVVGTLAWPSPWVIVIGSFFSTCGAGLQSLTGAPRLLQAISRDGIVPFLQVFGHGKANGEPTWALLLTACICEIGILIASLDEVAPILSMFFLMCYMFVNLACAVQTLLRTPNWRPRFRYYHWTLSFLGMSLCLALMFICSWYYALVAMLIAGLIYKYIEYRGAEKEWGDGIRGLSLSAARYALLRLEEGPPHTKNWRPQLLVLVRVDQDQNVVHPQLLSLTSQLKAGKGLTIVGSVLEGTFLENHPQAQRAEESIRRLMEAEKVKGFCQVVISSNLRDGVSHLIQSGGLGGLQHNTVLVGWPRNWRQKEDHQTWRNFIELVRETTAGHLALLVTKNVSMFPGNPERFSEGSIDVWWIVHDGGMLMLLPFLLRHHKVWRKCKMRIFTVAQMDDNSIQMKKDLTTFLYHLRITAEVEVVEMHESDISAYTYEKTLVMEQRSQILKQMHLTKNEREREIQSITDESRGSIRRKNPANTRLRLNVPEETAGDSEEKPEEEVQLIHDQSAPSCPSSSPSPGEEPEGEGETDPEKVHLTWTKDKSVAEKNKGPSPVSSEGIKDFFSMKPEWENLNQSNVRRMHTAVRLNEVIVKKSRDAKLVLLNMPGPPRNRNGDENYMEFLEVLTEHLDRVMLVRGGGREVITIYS
Numbers without * were called inactive; i = inactive; x = no result shown. This is a sample that favours compounds with a hit; in the whole collection about 5.5% have one here.

SMILES	HSV augment	STAT1 inh	STAT1 activator	STAT3 act	STAT3 blocker	KCC2 mod
CN(C)c1ccc(C(=S)NC2CCCCC2)cc1	i	-35.7	131.7*	113.9	-10.8	0.0218
CCC1=C(OC(=O)N(CC)CC)N2C(=O)OC(=NCC3CC3)[C@]2(C)[C@H]2C1=CC[C@H]1C(=O)N(CC)C(=O)[C@H]12	i	x	x	x	x	0.319
COCCNc1c(-c2cc3ccc(C)c(C)c3[nH]c2=O)nc2ccccn12	i	-34.4	129.8*	93.5	9.9	0.0629
COC(=O)CC1C(=O)NCCN1C(=O)CSc1nc2ccccc2o1 (stereo unspecified)	i	-4.2	102.6	96.5	11.7	1.44
CCOC(=O)c1cnn(-c2sc(C(=O)OCC)c(C)c2C(=O)OCC)c1N	i	-0.4	100.4	92.2	13.0	43.2*
Cc1ccc(S(=O)(=O)N(C)C)cc1NC(=S)Nc1ccc2[nH]c(=O)[nH]c2c1	i	-7.6	105.7	108.7	-3.0	0.58
O=C(CC(c1ccc(F)cc1)c1ccco1)Nc1nccs1 (stereo unspecified)	i	-1.1	99.5	102.2	2.0	-1.42
Cc1ccc(N/C=C/C(=O)c2cccs2)cc1C	i	53.5*	50.3	45.8	65.5*	0.283
CC(=O)N1CCc2cc(NC(=O)c3ccc(C)cc3)ccc21	i	-29.7	131.0*	78.0	29.1	-0.183
COc1cc(OC)cc(C(=O)Nc2nc(-c3ccccc3)c(-c3ccccc3)o2)c1	i	-8.7	107.8	87.7	15.6	9.96*
CCNC(=O)COC(=O)c1sccc1C	i	-4.0	103.4	98.2	6.1	0.557
Cc1ccc(C(=O)NCCc2ccc(F)cc2)s1	i	-35.2	129.1*	93.2	12.9	-1.29
O=c1[nH]c2ccccc2nc1/C=C/c1ccc(Cl)cc1	i	-37.2	132.9*	92.7	11.0	0.464
Cc1cccc(/C=C\c2nc3ccccc3c(=O)[nH]2)c1	i	-46.8	144.0*	67.1	39.2	0.716
c1ccc(Nc2scc(-c3ccccc3)[n+]2Cc2ccco2)cc1	i	-46.2	142.6*	110.8	-8.9	-0.679
CC(=O)Nc1ccc(NC2=C/C(=N/S(=O)(=O)c3cccs3)c3ccccc3C2=O)cc1	i	90.2*	15.4	46.2	65.5*	0.94
COc1ccc(N=c2oc3ccccc3cc2C(=O)Nc2ccccn2)cc1OC	i	-39.9	137.3*	104.4	0.9	-0.318
CCCCC(=O)Nc1cc2nn(-c3ccc(OC)cc3)nc2cc1C	i	-11.8	110.8	101.8	4.3	-0.266
COc1cc(/C=C2\SC(=O)NC2=O)ccc1Oc1cnccn1	i	-10.2	107.1	117.2	-13.2	x
CCN(CC)c1ccc(NC(=O)c2ccc(Br)o2)cc1	i	-33.2	132.7*	107.7	-2.3	-0.548
c1ccc2[nH]c(CSc3nnc(-c4ccncc4)o3)nc2c1	i	0.1	98.3	110.5	-8.0	0.496
CCSc1nnc2ccc(-c3ccco3)nn12	i	-7.9	104.4	101.5	3.1	-0.776
Cc1c([N+](=O)[O-])c([N+](=O)[O-])nn1CC(=O)N1CCCCC1	i	15.6	86.2	99.9	-2.2	0.468
O=C(NCCc1ccccc1)c1ccncc1	i	-33.0	130.0*	116.2	-11.2	x
O=C1C2C3C=CC(CC3)C2C(=O)N1/N=C/c1c[nH]c2ccccc12 (stereo unspecified)	i	-40.0	136.6*	100.2	2.0	1.48
SMILES	HSV augment	STAT1 inh	STAT1 activator	STAT3 act	STAT3 blocker	KCC2 mod
Cc1sc(NC(=O)c2cccs2)c(C(N)=O)c1C	i	-44.1	140.3*	115.6	-14.7	-0.621
NC(=O)C[n+]1cccc2ccccc21	i	-0.2	97.0	111.6	-2.8	x
Cc1ccsc1-c1n[nH]c(=S)n1CC(C)C	i	10.1	91.1	102.3	2.1	0.0183
CCOc1ccc2nc(NC(=O)C3CCCO3)sc2c1 (stereo unspecified)	i	-45.6	140.0*	80.7	24.8	x
O=C1NC(=O)C(Cc2ccccc2)(c2cccnc2)N1 (stereo unspecified)	i	x	x	x	x	-0.289
CC1(C)C(N(O)C(=O)Nc2ccc(Cl)cc2)N(c2ccc(Cl)cc2)C(=O)N1CC(=O)NN (stereo unspecified)	i	-4.3	104.0	100.2	6.7	x
C[C@H]1COC2=C1C(=O)C(=O)c1c2ccc2c1CCCC2(C)C	i	-32.9	128.7*	x	x	-0.0488
Cc1nn(-c2ccccc2)c(N)c1Sc1ccccc1[N+](=O)[O-]	i	-0.4	100.4	92.0	11.9	-0.422
O=C(Nc1ccccc1)N1CC=C(c2ccccc2)CC1	i	-48.3	144.7*	86.9	19.2	-0.407
COc1ccc(-c2nc[nH]c2[N+](=O)[O-])cc1	i	-4.7	101.2	98.7	6.2	0.574
O=C(Nc1cc(S(=O)(=O)N2CCOCC2)ccc1O)c1ccc(NS(=O)(=O)c2ccc(Cl)s2)cc1	i	2.5	97.8	106.3	-10.5	1.11
COC(=O)CSc1nc(-c2cccs2)ccc1C#N	i	-36.7	133.3*	107.5	-3.9	x
O=C1c2ccccc2C(Nc2ccc(S(=O)(=O)N3CCOCC3)cc2)N1Cc1ccco1 (stereo unspecified)	i	8.9	91.9	109.4	-6.6	-0.529
Cc1ccc2c(Cl)c(C(=O)NCC3CCCO3)sc2c1 (stereo unspecified)	i	-35.8	132.0*	89.4	17.9	x
CCc1ccc(CN(C(=O)c2cc3ccccc3oc2=O)C2CCS(=O)(=O)C2)cc1 (stereo unspecified)	i	-32.5	129.2*	117.8	-18.5	x
O=C(NC(=S)N1CCN(Cc2ccc3c(c2)OCO3)CC1)c1ccc(Cl)cc1	i	2.9	97.3	104.6	0.3	75.2*
O=C(O)c1cc2c(s1)-c1ccccc1CC2	i	-3.0	102.7	107.4	-11.6	-0.524
CCOC(=O)c1nn(-c2ccccc2)c2nnc(Cc3ccccc3)c(=O)n12	i	-3.8	103.4	91.7	13.8	-0.257
O=Cc1ccc(-c2nc3ccccc3s2)o1	i	-30.7	129.5*	82.2	22.7	-0.00818
COc1cc2c(cc1NC(=O)c1cccc(S(=O)(=O)N(C)C)c1)oc1ccccc12	i	-37.6	134.4*	96.4	5.6	0.0723
Cc1ccc(N2C(=S)N=C(Nc3ccccc3C)C23CCOC(C)(C)C3)cc1 (stereo unspecified)	i	-5.3	104.8	100.3	3.1	24.2*
CCc1ccc2c(CN3CCc4ccccc43)cc(=O)oc2c1	i	-4.0	103.7	127.6	-30.0	-0.0295
CCOc1ccc(CN2CCN(S(=O)(=O)c3ccc(NC(C)=O)cc3)CC2)cc1	i	16.0	83.7	84.4	22.0	0.847
Cc1cc(C)nc(Nc2n[nH]c(-c3ccc(N)cc3)n2)n1	i	-54.0	156.3*	95.8	5.1	0.421
Clc1ccc(/C=N/Nc2ccccn2)cc1	i	-35.5	135.4*	82.6	24.9	1.49
CCn1c(O)c(C2=c3ccccc3=NC2=O)c2cc(Br)ccc21	i	0.5	96.5	133.9*	-35.2	1.22
